Shown are actives, neighbours in structure and some others; about 2.5% of the full set was active somewhere.
dFosB act = activators of mouse delta FosB homodimer | purified delta FosB, TAMRA-CDK5 oligo fluorescence polarization; percent of positive-control signal above neutral wells | activation, % at 25 µM | 340,000 tested, 0.99% active | AID 493131;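 active = mean activation above about 17%, with every replicate also reaching it, limit read from the data, passing the limit was not always enough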
Target sequence (P13346 whole entry, looked up): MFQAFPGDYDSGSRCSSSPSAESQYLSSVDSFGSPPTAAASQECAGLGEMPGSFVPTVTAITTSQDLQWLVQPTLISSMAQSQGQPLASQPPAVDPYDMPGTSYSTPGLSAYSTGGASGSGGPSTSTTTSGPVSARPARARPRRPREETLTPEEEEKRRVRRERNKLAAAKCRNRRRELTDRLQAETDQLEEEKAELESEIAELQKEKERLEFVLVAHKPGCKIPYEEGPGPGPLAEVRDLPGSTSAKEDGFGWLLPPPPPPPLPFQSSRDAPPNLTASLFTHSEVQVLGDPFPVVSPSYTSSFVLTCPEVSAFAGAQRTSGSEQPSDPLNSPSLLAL
IMP-1 inh-1 = blocks Pseudomonas aeruginosa IMP-1 metallo-beta-lactamase; inhibition, % at 5.6 µM; 290,000 tested, 0.45% active; purified IMP-1, nitrocefin hydrolysis, epi-absorbance fluorescence;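 active = inhibition above the mean plus 3 SD of all compounds in the same screening run, cut at about 4.5% in these data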;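 note: 0% = IMP-1 with DMSO and 100% = DMSO wells lacking enzyme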
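System: Purified IMP-1 | Read-out basis: Percent enzyme inhibition | Controls: IMP-1 with DMSO as 0%, enzyme-free DMSO as 100% | Replicates: One well per compound | Doses: 5.6 µM nominal single concentration | Detection: Epi-absorbance fluorescence, 480 nm excitation, 530 nm emission | Incubation: 25 °C, 15 min preincubation, 25 min reaction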
m5-HT2A agonist = agonists of mouse serotonin 5-HT2A receptor (HTR2A) | CHO-K1 mHTR2A beta-arrestin complementation, luminescence; percent of 30 µM serotonin response | activation, % at 7.6 µM | 360,000 tested, 0.66% active | AID 624169;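 active = activation above a run cutoff, the mean activation of all tested compounds plus 3 SD, cut at about 14% in these data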;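 note: 0% = plate median of compound wells and 100% = 30 µM serotonin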
VIM-2 inhibitor = inhibitors of Pseudomonas aeruginosa VIM-2 metallo-beta-lactamase. inhibition, % at 5.6 µM. purified VIM-2, nitrocefin hydrolysis, epi-absorbance fluorescence. 290,000 tested, 0.89% active;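 active = inhibition above the mean of all tested compounds plus 3 SD, cutoff set per screening run, cut at about 7.5% in these data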;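 note: red hydrolysis product quenches plate fluorescence so inhibitors raise well fluorescence; 0% = enzyme with DMSO and 100% = DMSO without enzyme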
IMP-1 inh-2 = selectivity counter-screen for VIM-2 inhibitors: IMP-1 metallo-beta-lactamase inhibitors. inhibition, % at 5.6 µM. shares compounds with VIM-2 inhibitor. 1,300 tested, under 10 active. purified IMP-1, nitrocefin hydrolysis, epi-absorbance fluorescence. AID 1856; call rule not given here;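 note: 0% = enzyme with vehicle and 100% = vehicle without enzyme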
VIM-2 FRET ctr = VIM-2 FRET inhibition, artifact counter-screen; 1,300 tested, 23% active; purified VIM-2, CCF2 FRET substrate hydrolysis; inhibition, % at 5.6 µM; shares compounds with VIM-2 inhibitor;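 active = inhibition above the mean of all tested compounds plus 3 SD, cut at about 19% in these data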;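 note: 0% = VIM-2 plus DMSO and 100% = no enzyme wells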
TEM-1 inh = blocks E. coli TEM-1 beta-lactamase in VIM-2 selectivity screen. shares compounds with VIM-2 inhibitor. Purified TEM-1, nitrocefin hydrolysis, epi-absorbance fluorescence. 1,300 tested, 3% active. inhibition, % at 5.6 µM. AID 1866;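 active = inhibition above that campaign's mean inhibition plus 3 SD, cut at about 0.46% in these data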;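 note: 0% = TEM-1 with DMSO and 100% = TEM-1 with 100 µM potassium clavulanate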
Target sequence (P62593 whole entry, looked up): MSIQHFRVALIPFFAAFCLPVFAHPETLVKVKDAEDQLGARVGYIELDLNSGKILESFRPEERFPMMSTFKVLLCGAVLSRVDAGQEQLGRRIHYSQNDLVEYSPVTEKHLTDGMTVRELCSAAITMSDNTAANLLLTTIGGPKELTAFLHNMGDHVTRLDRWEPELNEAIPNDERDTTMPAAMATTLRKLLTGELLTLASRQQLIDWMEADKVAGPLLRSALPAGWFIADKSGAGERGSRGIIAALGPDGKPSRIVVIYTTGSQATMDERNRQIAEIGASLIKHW
VIM-2 confirm 2 = confirmation of P. aeruginosa VIM-2 metallo-beta-lactamase inhibitors. shares compounds with VIM-2 inhibitor. purified VIM-2, nitrocefin hydrolysis, epi-absorbance. 1,300 tested, 96% active. inhibition, % at 5.6 µM. AID 2187;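 active = inhibition of the VIM-2 beta-lactamase enzyme above about 11% from the earlier first-round screen, limit read from the data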;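 note: 0% = VIM-2 with DMSO and 100% = buffer wells without enzyme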
* marks the source's active call; other numbers are inactive results; · = no result given.

SMILES | dFosB act | IMP-1 inh-1 | m5-HT2A agonist | VIM-2 inhibitor | IMP-1 inh-2 | VIM-2 FRET ctr | TEM-1 inh | VIM-2 confirm 2
CN(CCCNC(=O)c1cc2c(Cl)nc3ccccc3c2s1)Cc1ccccc1 | -41 | 1 | -5 | 22* | -2 | 2 | -7 | 31*
CCn1c(SCC(=O)Nc2cccc(NC(C)=O)c2)nc2c([nH]c3ccccc32)c1=O | 9 | -1 | 5 | 0 | · | · | · | ·
CC(C)(C)c1ccc(COc2ccsc2C(=O)O)cc1 | -6 | -4 | 1 | 20* | -3 | 48* | -4 | 29*
Cn1c(-c2sccc2OCc2ccc(Cl)cc2Cl)n[nH]c1=S | -8 | -4 | 0 | 34* | -3 | 62* | -8 | 43*
CC(=O)Nc1ccc(NC(=O)Cn2cnc3c(nnn3Cc3ccc(F)cc3)c2=O)cc1 | 10 | -1 | 4 | -1 | · | · | · | ·
Cn1nc(C(C)(C)C)cc1N1C(=O)CCC1(C)C(=O)NC1CCCC1 (stereo not drawn) | · | · | 1 | · | · | · | · | ·
CN1CCCC1CCNc1ccc2oc3ccccc3c(=O)c2c1 (stereo not drawn) | · | 2 | · | 16* | -2 | -2 | -5 | 18*
CCCNC(=O)COc1ccc(-c2nn(C)c(=O)c3ccccc23)cc1 | -6 | -1 | 1 | 13* | -2 | -1 | -3 | 20*
COc1ccc(/C=C2/SC(=S)N(Cc3ccccc3)C2=O)cc1O | -8 | 0 | -1 | 1 | · | · | · | ·
Cc1noc(NS(=O)(=O)c2ccc(NS(=O)(=O)c3ccc(Cl)cc3)cc2)c1C | 4 | · | -2 | · | · | · | · | ·
CC(=O)Nc1cccc(-c2nnc(SCC(=O)n3c4c(c5ccccc53)CCCC4)n2C)c1 | 13 | -2 | 0 | 15* | -4 | 9 | -9 | 5
O=P(O)(O)c1ccccc1OCCCCCOc1ccccc1P(=O)(O)O | -4 | 1 | 0 | 62* | -3 | 76* | -6 | 66*
O=C(O)c1ccccc1C(=O)c1ccc(Oc2ccccc2)cc1 | -4 | -1 | 1 | 22* | -4 | 44* | -4 | 24*
O=C(c1cc(-c2ccncc2)nc2ccc(Cl)cc12)N1CCN(C(=O)C2CCCO2)CC1 (stereo not drawn) | -14 | -5 | 6 | -1 | · | · | · | ·
COc1ccc(OC)c(Nc2nc(NCCCN(C)C)nc(N)c2[N+](=O)[O-])c1 | 24* | 0 | -1 | 19* | -4 | 2 | -8 | 29*
O=C(CNc1ccc2ccccc2c1)N/N=C/c1cc2ccccc2nc1Cl | -8 | 1 | 4 | 22* | -4 | 3 | -9 | 34*
CCCCC(=O)N(C)c1c(CC)nc2c(OCc3ccc(C(F)(F)F)cc3)cccn12 | · | · | -7 | · | · | · | · | ·
COc1ccc(-c2cc(C(F)(F)F)nc(N3CCN(C)CC3)n2)cc1OC | 6 | 0 | -4 | 18* | -2 | 1 | -6 | 30*
CCOC(=O)c1c(NC(=O)CSc2ncn[nH]2)sc(C(C)=O)c1C | -23 | -4 | 2 | 24* | -2 | -2 | -6 | 32*
CN1CCN(c2ccc(NC(=O)COc3cccc4ccccc34)cc2)CC1 | -3 | -3 | -11 | 28* | -3 | -5 | -4 | 33*
CCc1cc(=O)oc2c3c(cc(OCC(=O)Nc4cccnc4)c12)OC(C)(C)CC3 | -21 | -4 | 2 | 67* | -2 | -7 | -7 | 78*
CCOc1ccc(NC(=O)CN2C(=O)CSc3ccc(S(=O)(=O)N4CCCC4)cc32)cc1 | -4 | -3 | -7 | -2 | · | · | · | ·
O=[N+]([O-])c1cccc(/C=N/Nc2nc(N3CCOCC3)nc(N3CCOCC3)n2)c1 | -4 | -1 | -2 | -1 | · | · | · | ·
CCOC(=O)c1cnc2ccc(OCC)cc2c1NCCCN1CCOCC1 | 2 | -4 | 1 | 32* | -3 | -3 | -6 | 45*
Cc1c(OCC(=O)NCCCn2ccnc2)ccc2c3c(c(=O)oc12)CCCC3 | -23 | -3 | -4 | 54* | -3 | -8 | -14 | 64*
SMILES | dFosB act | IMP-1 inh-1 | m5-HT2A agonist | VIM-2 inhibitor | IMP-1 inh-2 | VIM-2 FRET ctr | TEM-1 inh | VIM-2 confirm 2
COC(=O)C[C@@H]1C=C[C@@H](NS(=O)(=O)c2ccccc2OC)[C@@H](CO)O1 | · | · | 1 | · | · | · | · | ·
Cc1cc([N+](=O)[O-])c(C)cc1-c1ccc(/C=N/n2cnnc2)o1 | 7 | -3 | 0 | 44* | -1 | -1 | -5 | 50*
O=C(O)C(c1ccccc1)N1C(=O)/C(=C\c2ccc(-c3ccc(Br)cc3)o2)SC1=S (stereo not drawn) | -10 | -2 | 3 | 3 | · | · | · | ·
Cc1ccc(S(=O)(=O)Nc2cccnc2)cc1C | -3 | 0 | -4 | 0 | · | · | · | ·
Cn1c(C(=O)NCCCN2CCN(c3ccccc3F)CC2)cc2c(=O)n(C)c3ccccc3c21 | -15 | -1 | 13 | 15* | -3 | -3 | -6 | 25*
CCOc1ccc(-n2c(SCC(=O)Nc3nccs3)nc3c(c2=O)SCC3)cc1 | -6 | -3 | 3 | 0 | · | · | · | ·
CCOC(=O)c1cnc(-n2nc(C)cc2C)nc1Nc1ccc(N(C)C)cc1 | 1 | -4 | 0 | 26* | -5 | -35 | -5 | 75*
O=C1C(=O)N(Cc2cccnc2)C(c2ccccn2)/C1=C(/O)c1ccc(F)cc1 (stereo not drawn) | -1 | -3 | -5 | 52* | -2 | 76* | -6 | 69*
O=C(c1ccc(Br)o1)N1N=C(c2ccc(Cl)cc2)CC1c1ccco1 (stereo not drawn) | -10 | -2 | 0 | 12* | -2 | 30* | -2 | 19*
Cc1ccc(-n2cnnn2)c2cccnc12 | -6 | -1 | -1 | -2 | · | · | · | ·
Cc1cccc(NC(=S)NCc2ccccc2Cl)c1C | 1 | -4 | -8 | -5 | · | · | · | ·
CCCc1n[nH]c(=S)n1Cc1ccco1 | 0 | -5 | 4 | 17* | -2 | 40* | -5 | 25*
S=c1[nH]nc(-c2cccs2)n1C1CCCCC1 | · | 0 | -3 | 42* | -2 | 63* | -7 | 47*
Clc1ccc(C2=C3CCCCn4c(-c5ccccc5)c[n+](c43)C2)cc1 | -4 | -4 | -3 | 18* | -5 | -2 | -8 | 5
Cc1cc(=O)oc2c3c(cc(OCC(=O)NCCCn4ccnc4)c12)OC(C)(C)CC3 | -12 | 1 | 6 | 15* | -2 | -7 | -1 | 22*
CCCc1cc(=O)oc2c3c(cc(OCC(=O)NCCCn4ccnc4)c12)OC(C)(C)CC3 | -14 | 0 | -5 | 17* | -3 | -16 | -4 | 28*
Cc1nn2c(-c3ccc(S(=O)(=O)N4CCN(C)CC4)o3)nnc2c2ccccc12 | -42 | -1 | 10 | 24* | -1 | 4 | -5 | 34*
Cc1cc(N2CCN(C(=O)Nc3ccc(F)cc3F)CC2)c2ccccc2n1 | -9 | -4 | -2 | -1 | · | · | · | ·
COC(=O)c1c(NC(=O)c2ccoc2C)sc(C)c1C | 3 | -2 | 2 | -1 | · | · | · | ·
